ChEMBL document CHEMBL1143072, “Nitric oxide production inhibitory activity of flavonoids contained in trunk exudates of Dalbergia sissoo” (J Nat Prod, 2008)

Experiments:
[1] = test system: J774.1; assay: Inhibition of nitric oxide production in LPS induced mouse J774.1 cells; assay type: functional, cell-based
Summary of the method: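 J774.1 cells are grown in DMEM with 10% FCS, penicillin and streptomycin. Adherent cells are plated at 1 × 10^5 cells/well and left 6 h at 37 °C in 5% CO2. Fresh medium with LPS 1 µg/mL and the compound at a range of concentrations is added for 24 h. Nitrite in the supernatant is measured with Griess reagent (10 min, room temperature, A550), with medium blank subtracted. % inhibition is taken against LPS-only wells. L-NMMA is the positive control.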

[2] = Cytotoxicity against LPS induced mouse J774.1 cells by MTT assay; assay type: cell-based
Summary of the method: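 LPS-stimulated J774.1 cells from the NO assay (1 × 10^5 cells/well, 24 h with LPS 1 µg/mL plus compound). After the supernatant is taken off, cells get fresh medium with MTT 2 mg/mL for 3 h at 37 °C in 5% CO2. Formazan is dissolved in DMSO and absorbance is read at 550 nm.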

[3] = Inhibition of NO production in LPS induced mouse J774.1 cells by Griess assay

SMILES | IC50 [1] [µM] | Activity [2] [µM] | IC50 [3] [µM]
C=C[C@H](C1=CC(=O)C(OC)=CC1=O)c1ccccc1 | 38.8 |  | 
C=CC(c1ccccc1)C1(O)C(=O)C=C(OC)C(=O)C1O (configuration not stated) | 3.19 | > 100 | 
CNC(=N)NCCC[C@H](N)C(=O)O [TILARGININE] | 31.6 |  | 27.1
C=C[C@H](C1=CC(=O)C(OC)=CC1=O)c1ccc(O)cc1 | 11.5 | > 100 | 
COC1=CC(O)(C/C=C/c2ccccc2)C(OC)=CC1=O (configuration not stated) | 6.22 |  | 
C=C[C@@H](c1ccccc1)c1cc(O)ccc1O | 31.6 |  | 
C=C[C@H](C1=CC(=O)C=CC1=O)c1ccccc1 | 39.7 |  | 
COc1ccc(C(=O)/C=C/c2ccccc2)c(O)c1 | 5.4 | > 25 | 
